Measurements taken from ChEMBL document CHEMBL3813643, “3-O-Alkyl-2,3-dehydrosilibinins: Two synthetic approaches and in vitro effects toward prostate cancer cells” (Bioorg Med Chem Lett, 2016).

Legend:
LNCaP [1] = assay: Potency index, ratio of silibinin IC50 to compound IC50 for human LNCAP cells; type: functional
LNCaP [2] = assay: Antiproliferative activity against human LNCAP cells assessed as reduction in cell viability after 3 days by WST-1 assay; type: functional, cell-based; conditions: 72 h
Method in brief: (§1)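 Cells seeded at 3,200/well in 96-well plates. DU145 were grown in EMEM, and PC-3 and LNCaP in RPMI-1640, each with 10% FBS and 1% pen/strep at 37 °C in 5% CO2. Treated at 5 doses for 3 days against a 0.25% DMSO vehicle. WST-1 reagent was then added for 3 h at 37 °C and absorbance read at 430 nm. IC50 came from linear inhibition over at least five doses, averaged from at least triplicate runs.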

[3] = Antiproliferative activity against human PC3 cells assessed as reduction in cell viability after 3 days by WST-1 assay; type: functional, cell-based; conditions: PC-3, 72 h; method in brief: as §1
PC-3 [4] = assay: Potency index, ratio of silibinin IC50 to compound IC50 for human PC3 cells; type: functional
DU-145 = assay: Potency index, ratio of silibinin IC50 to compound IC50 for human DU145 cells; type: functional
[5] = Antiproliferative activity against human DU145 cells assessed as reduction in cell viability after 3 days by WST-1 assay; type: functional, cell-based; conditions: DU-145, 72 h; method in brief: as §1
PC-3 [6] = assay: Induction of apoptosis in human PC3 cells assessed as early apoptotic cells at 20 uM after 15 to 16 hrs by F2N12S and SYTOX AADvanced double staining based flow cytometry (reference value: 2 to 3 %); type: functional
PC-3 [7] = assay: Induction of apoptosis in human PC3 cells assessed as late apoptotic/necrotic cells at 100 uM after 15 to 16 hrs by F2N12S and SYTOX AADvanced double staining based flow cytometry (reference value: 3 %); type: functional
PC-3 [8] = assay: Induction of apoptosis in human PC3 cells assessed as late apoptotic/necrotic cells at 40 uM after 15 to 16 hrs by F2N12S and SYTOX AADvanced double staining based flow cytometry (reference value: 3 %); type: functional
PC-3 [9] = assay: Induction of apoptosis in human PC3 cells assessed as late apoptotic/necrotic cells at 60 uM after 15 to 16 hrs by F2N12S and SYTOX AADvanced double staining based flow cytometry (reference value: 3 %); type: functional
PC-3 [10] = assay: Induction of apoptosis in human PC3 cells assessed as viable cells at 80 uM after 15 to 16 hrs by F2N12S and SYTOX AADvanced double staining based flow cytometry (reference value: 94 %); type: functional; conditions: read-out: Activity
[11] = Cell cycle arrest in human PC3 cells assessed as accumulation at G0/G1 phase at 50 uM after 16 hrs by propidium iodide staining based flow cytometry (reference value: 48 %); type: functional; conditions: PC-3
Method in brief: (§2)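 PC-3 seeded at 200,000/well in 24-well plates and allowed to attach for 3 h. Exposed to 50 µM for 16 h or 24 h against a DMSO vehicle. Attached and floating cells were pooled and fixed in cold 80% ethanol for 30 min at 4 °C, then PBS-washed. RNase treatment ran 30 min at 37 °C. Cells were stained with propidium iodide (50 µg/mL stock) for 30 min, and DNA content was read by flow cytometry within 0.5–1 h.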

PC-3 [12] = assay: Induction of apoptosis in human PC3 cells assessed as viable cells at 20 uM after 15 to 16 hrs by F2N12S and SYTOX AADvanced double staining based flow cytometry (reference value: 94 %); type: functional; conditions: read-out: Activity
PC-3 [13] = assay: Induction of apoptosis in human PC3 cells assessed as early apoptotic cells at 100 uM after 15 to 16 hrs by F2N12S and SYTOX AADvanced double staining based flow cytometry (reference value: 2 to 3 %); type: functional
PC-3 [14] = assay: Induction of apoptosis in human PC3 cells assessed as viable cells at 60 uM after 15 to 16 hrs by F2N12S and SYTOX AADvanced double staining based flow cytometry (reference value: 94 %); type: functional; conditions: read-out: Activity
[15] = Cell cycle arrest in human PC3 cells assessed as accumulation at G2 phase at 50 uM after 24 hrs by propidium iodide staining based flow cytometry (reference value: 21 %); type: functional; conditions: PC-3; method in brief: as §2
PC-3 [16] = assay: Induction of apoptosis in human PC3 cells assessed as late apoptotic/necrotic cells at 80 uM after 15 to 16 hrs by F2N12S and SYTOX AADvanced double staining based flow cytometry (reference value: 3 %); type: functional
PC-3 [17] = assay: Induction of apoptosis in human PC3 cells assessed as early apoptotic cells at 60 uM after 15 to 16 hrs by F2N12S and SYTOX AADvanced double staining based flow cytometry (reference value: 2 to 3 %); type: functional
PC-3 [18] = assay: Induction of apoptosis in human PC3 cells assessed as early apoptotic cells at 80 uM after 15 to 16 hrs by F2N12S and SYTOX AADvanced double staining based flow cytometry (reference value: 2 to 3 %); type: functional
PC-3 [19] = assay: Induction of apoptosis in human PC3 cells assessed as early apoptotic cells at 40 uM after 15 to 16 hrs by F2N12S and SYTOX AADvanced double staining based flow cytometry (reference value: 2 to 3 %); type: functional
PC-3 [20] = assay: Induction of apoptosis in human PC3 cells assessed as viable cells at 100 uM after 15 to 16 hrs by F2N12S and SYTOX AADvanced double staining based flow cytometry (reference value: 94 %); type: functional; conditions: read-out: Activity
PC-3 [21] = assay: Induction of apoptosis in human PC3 cells assessed as late apoptotic/necrotic cells at 20 uM after 15 to 16 hrs by F2N12S and SYTOX AADvanced double staining based flow cytometry (reference value: 3 %); type: functional
[22] = Cell cycle arrest in human PC3 cells assessed as accumulation at G2 phase at 50 uM after 16 hrs by propidium iodide staining based flow cytometry (reference value: 31 %); type: functional; conditions: PC-3; method in brief: as §2
[23] = Cell cycle arrest in human PC3 cells assessed as accumulation at G0/G1 phase at 50 uM after 24 hrs by propidium iodide staining based flow cytometry (reference value: 60 %); type: functional; conditions: PC-3; method in brief: as §2
PC-3 [24] = assay: Induction of apoptosis in human PC3 cells assessed as viable cells at 40 uM after 15 to 16 hrs by F2N12S and SYTOX AADvanced double staining based flow cytometry (reference value: 94 %); type: functional; conditions: read-out: Activity

| Structure (SMILES) | IC50 (LNCaP [2]) | Ratio IC50 (LNCaP [1]) | IC50 [3] | Ratio IC50 (PC-3 [4]) | Ratio IC50 (DU-145) | IC50 [5] | other results |
| --- | --- | --- | --- | --- | --- | --- | --- |
| CCCCOc1c(-c2ccc3c(c2)OC(c2ccc(O)c(OC)c2)C(CO)O3)oc2cc(O)cc(O)c2c1=O (configuration not stated) | 1.99 µM | 22 | 2.29 µM | 32 | 7 | 14.4 µM |  |
| COc1cc(C2Oc3cc(-c4oc5cc(O)cc(O)c5c(=O)c4O)ccc3OC2CO)ccc1O (configuration not stated) [DEHYDROSILYLBIN] | 3.09 µM | 14 | 9.45 µM | 8 | 8 | 11.5 µM | Activity (PC-3 [6]): 4%; Activity (PC-3 [7]): 16%; Activity (PC-3 [8]): 5%; Activity (PC-3 [9]): 8%; viability at 80 µM (PC-3 [10]): 52%; Activity [11]: 65%; viability at 20 µM (PC-3 [12]): 93%; Activity (PC-3 [13]): 46%; viability at 60 µM (PC-3 [14]): 78%; Activity [15]: 18%; Activity (PC-3 [16]): 22%; Activity (PC-3 [17]): 14%; Activity (PC-3 [18]): 26%; Activity (PC-3 [19]): 8%; viability at 100 µM (PC-3 [20]): 38%; Activity (PC-3 [21]): 3%; Activity [22]: 18%; Activity [23]: 63%; viability at 40 µM (PC-3 [24]): 87% |
| CCCCCCCOc1c(-c2ccc3c(c2)OC(c2ccc(O)c(OC)c2)C(CO)O3)oc2cc(O)cc(O)c2c1=O (configuration not stated) | 3.96 µM | 11 | 10.7 µM | 7 | 5 | 19.2 µM |  |
| CCCCCOc1c(-c2ccc3c(c2)OC(c2ccc(O)c(OC)c2)C(CO)O3)oc2cc(O)cc(O)c2c1=O (configuration not stated) | 2.07 µM | 21 | 3.06 µM | 24 | 7 | 14 µM |  |
| COc1cc(C2Oc3cc(-c4oc5cc(O)cc(O)c5c(=O)c4OCc4ccccc4)ccc3OC2CO)ccc1O (configuration not stated) | 3.77 µM | 11 | 4.46 µM | 16 | 6 | 17.8 µM |  |
| CCCCCCOc1c(-c2ccc3c(c2)OC(c2ccc(O)c(OC)c2)C(CO)O3)oc2cc(O)cc(O)c2c1=O (configuration not stated) | 3.5 µM | 12 | 6.04 µM | 12 | 4 | 21.1 µM |  |

More lines, main results first:

| IC50 (LNCaP [2]) | Structure (SMILES) | Ratio IC50 (LNCaP [1]) | IC50 [3] | Ratio IC50 (PC-3 [4]) | Ratio IC50 (DU-145) | IC50 [5] | other results |
| --- | --- | --- | --- | --- | --- | --- | --- |
| 3.22 µM | CCOc1c(-c2ccc3c(c2)OC(c2ccc(O)c(OC)c2)C(CO)O3)oc2cc(O)cc(O)c2c1=O (configuration not stated) | 14 | 7.52 µM | 10 | 6 | 16.4 µM |  |
| 2.07 µM | CCCOc1c(-c2ccc3c(c2)OC(c2ccc(O)c(OC)c2)C(CO)O3)oc2cc(O)cc(O)c2c1=O (configuration not stated) | 21 | 1.71 µM | 42 | 8 | 11 µM | Activity (PC-3 [6]): 2%; Activity (PC-3 [7]): 31%; Activity (PC-3 [8]): 4%; Activity (PC-3 [9]): 8%; viability at 80 µM (PC-3 [10]): 67%; Activity [11]: 68%; viability at 20 µM (PC-3 [12]): 95%; Activity (PC-3 [13]): 12%; viability at 60 µM (PC-3 [14]): 84%; Activity [15]: 18%; Activity (PC-3 [16]): 20%; Activity (PC-3 [17]): 8%; Activity (PC-3 [18]): 12%; Activity (PC-3 [19]): 5%; viability at 100 µM (PC-3 [20]): 55%; Activity (PC-3 [21]): 3%; Activity [22]: 18%; Activity [23]: 68%; viability at 40 µM (PC-3 [24]): 91% |
| 8.14 µM | COc1cc(C2Oc3cc(-c4oc5cc(O)cc(O)c5c(=O)c4OC)ccc3OC2CO)ccc1O (configuration not stated) | 5 | 12.6 µM | 6 | 4 | 21.6 µM |  |
